Measurements from different studies.
ADRA2C: Alpha-2C adrenergic receptor (ADRA2C, Homo sapiens, UniProt P18825)
ESR1: Estrogen receptor (ESR1, Homo sapiens, UniProt P03372)
APLNR: Apelin receptor (APLNR, Homo sapiens, UniProt P35414)
PLK4: Serine/threonine-protein kinase PLK4 (PLK4, Homo sapiens, UniProt O00444)
Si: Sucrase-isomaltase, intestinal (Si, Rattus norvegicus, UniProt P23739)

| SMILES | target | test | setting | measurement | value |
| --- | --- | --- | --- | --- | --- |
| CCCCC1CNC2CCc3ccc(OC)cc3C12 (racemic) | ADRA2C | ligand displacement, radioligand | – | Ki | 0.622 µM |
| CC(C)(c1ccc(O)cc1)c1ccc(C(C)(C)c2ccc(O)cc2)cc1 | ESR1 | reporter gene, antagonist, luciferase | – | IC50 | 2.9 µM |
| CC[C@H](C)[C@H](NC(=O)[C@H](CCSC)NC(=O)[C@H](CCC(N)=O)NC(=O)[C@H](CCCNC(=N)N)NC(=O)[C@H](Cc1ccccc1)NC(=O)CN)C(=O)N[C@@H](C)C(=O)N[C@@H](CCCNC(=N)N)C(=O)N[C@@H](C)C(=O)N[C@@H](CCCCN)C(=O)N[C@@H](Cc1ccc(O)cc1)C(=O)N[C@@H](CCC(N)=O)C(=O)NCC(=O)N[C@@H](CC(C)C)C(=O)N[C@@H](CC(C)C)C(=O)N[C@@H](Cc1ccc(O)cc1)C(=O)O | APLNR | calcium signal, agonist, fluorescence | – | EC50 | 0.614 µM |
| CC[C@H](C)[C@H](NC(=O)[C@@H](N)CCC(=O)O)C(=O)N[C@@H](C)C(=O)N1CCC[C@H]1C(=O)N[C@H](C(=O)N[C@@H](CC(C)C)C(=O)N[C@@H](Cc1c[nH]cn1)C(=O)N[C@@H](CO)C(=O)N[C@H](C(=O)O)[C@@H](C)OP(=O)(O)O)C(C)C | PLK4 | binding, MST | pH 8 | Kd | 0.0229 µM |
| COc1cc2c(cc1OC)CN(CCc1ccc(NC(=O)c3cccc4c(=O)c5cccc(OC)c5[nH]c34)cc1)CC2 | ADRA2C | cell-free assay | – | Ki | 0.15 µM |
| CCCCCc1cc(O)c(C/C=C(\C)CCC=C(C)C)c(O)c1 | Si | enzyme activity, inhibitor, absorbance | – | IC50 | 620 µM |
| CC(C)C[C@H](NC(=O)[C@H](CC(C)C)NC(=O)[C@@H]1CCCN1C(=O)[C@H](C)NC(=O)[C@@H](NC(=O)[C@H](C)N)C(C)C)C(=O)N[C@@H](Cc1c[nH]cn1)C(=O)N[C@@H](CO)C(=O)N[C@H](C(=O)O)[C@@H](C)OP(=O)(O)O | PLK4 | binding, MST | pH 8 | Kd | 0.0398 µM |
| CC(C)C[C@@H]1NC(=O)[C@H](CCCNC(=N)N)NC(=O)[C@@H]2CCCN2C(=O)[C@H](CCCNC(=N)N)NC(=O)[C@@H](NC(=O)[C@H](Cc2c[nH]cn2)NC(=O)[C@H](CCCCN)NC(=O)[C@@H]2CSSC[C@H](N)C(=O)N[C@@H](CCCNC(=N)N)C(=O)N3CCC[C@H]3C(=O)N[C@@H](CCCNC(=N)N)C(=O)N[C@@H](CC(C)C)C(=O)N2)CSSC[C@@H](C(=O)O)NC1=O | APLNR | β-arrestin recruitment, antagonist | – | IC50 | 10.1 µM |
| CC[C@H](C)[C@H](NC(=O)[C@H](CO)NC(=O)[C@H](Cc1c[nH]cn1)NC(=O)[C@H](Cc1ccccc1)NC(=O)[C@H](CCCCN)NC(=O)[C@H](CCCCN)NC(=O)[C@H](CS)NC(=O)[C@H](CC(C)C)NC(=O)[C@H](CCC(=O)O)NC(=O)[C@@H]1CCCN1C(=O)[C@@H](N)CO)C(=O)N1CCC[C@H]1C(=O)N[C@@H](CC(C)C)C(=O)N[C@@H](Cc1ccccc1)C(=O)N1CCC[C@H]1C(=O)O | APLNR | calcium signal, agonist, fluorescence | – | EC50 | 0.127 µM |
| CCCCCc1cc(O)c2c(c1)OC(C)(CCC=C(C)C)C=C2 (stereo not shown) | Si | enzyme activity, inhibitor, absorbance | – | IC50 | 540 µM |
| CC(c1ccccc1)(c1ccc(O)cc1)c1ccc(O)cc1 | ESR1 | reporter gene, antagonist, luciferase | – | IC50 | 20.7 µM |
| CC[C@H](C)[C@H](NC(=O)[C@H](CCCCN)NC(=O)[C@H](CCCCN)NC(=O)[C@H](C)NC(=O)[C@H](C)NC(=O)[C@@H](NC(=O)[C@H](CCCNC(=N)N)NC(=O)[C@H](CCSC)NC(=O)[C@H](CCC(N)=O)NC(=O)[C@H](CCC(=O)O)NC(=O)[C@H](CCCCN)NC(=O)[C@@H](N)CO)[C@@H](C)CC)C(=O)NCC(=O)N[C@@H](CC(C)C)C(=O)N[C@@H](CC(C)C)C(=O)N[C@@H](CCC(=O)O)C(=O)O | APLNR | calcium signal, antagonist, fluorescence | – | IC50 | 20.3 µM |
| CC(C)(C)C#Cc1cc(-c2ccnc(N)c2)cc2c(N)n[nH]c12 | Inhibitor of nuclear factor kappa-B kinase subunit beta (IKBKB, Homo sapiens, UniProt O14920) | enzyme activity, inhibitor, FRET | – | IC50 | 4.59 µM |
| C[C@H](CCCOS(=O)(=O)O)[C@H]1CC[C@H]2[C@@H]3CC[C@H]4C[C@@H](O)CC[C@]4(C)[C@H]3CC[C@]12C | cGMP-inhibited 3',5'-cyclic phosphodiesterase 3A (PDE3A, Homo sapiens, UniProt Q14432) | enzyme activity, inhibitor | – | IC50 | 7.05 µM |
| CC(C)C[C@H](NC(=O)[C@H](CCCNC(=N)N)NC(=O)[C@H](CCCNC(=N)N)NC(=O)[C@H](CS)NC(=O)[C@H](CCCNC(=N)N)NC(=O)[C@H](CCC(=O)O)NC(=O)[C@H](CCCNC(=N)N)NC(=O)[C@@H](N)CO)C(=O)N[C@@H](Cc1c[nH]cn1)C(=O)N[C@@H](CO)C(=O)N[C@@H](CC(C)C)C(=O)N1CCC[C@H]1C(=O)N[C@@H](CC(C)C)C(=O)N[C@@H](Cc1ccccc1)C(=O)N1CCC[C@H]1C(=O)O | APLNR | calcium signal, agonist, fluorescence | – | EC50 | 0.0042 µM |
| Clc1ccc(C(c2ccccc2Cl)C(Cl)(Cl)Cl)cc1 (stereo not shown) | Glucocorticoid receptor (NR3C1, Homo sapiens, UniProt P04150) | ligand displacement | – | IC50 | 2.72 µM |
